Screens as filed in PubChem.
CSN deneddyl inh: CSN deneddylation inhibition | hit rate 0.38% among 360,000 | Q92905 | inhibition, % at 12.5 µM | Purified CSN, SCF-Nedd8-OG deneddylation, fluorescence polarization;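 active = pattern-corrected inhibition above about 35%, with an unprinted fluorescence ratio check between 0.5 and 1.5, limit read from the data, passing the limit was not always enough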
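Schedule: reaction 90 min, room temperature / Assay system: HEK293T-derived human Csn5 enzyme / Input: Csn5 at 0.24 nM final / Measure: inhibition of Csn5 cleavage, % / Control set: substrate-only high control, full reaction low control / Technique: fluorescence polarization of the substrate / Buffer or medium: Tris/NaCl/DTT buffer, pH 7.5 / Reagent: SCFSkp2-Nedd8OG substrate at 10 nM final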
SENP1 inh: blocks the human SENP1 SUMO protease catalytic domain; Q9P0U3; recombinant SENP1 catalytic domain, CyPet-SUMO1-YPet FRET cleavage; inhibition, % at 10 µM; hit rate 0.21% among 360,000; AID 624204;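 active = inhibition at least 30% at 10 µM, raw YFP signal under a set limit, fluorescence ratio 0.5 to 1.5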
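material = recombinant human SENP1 catalytic domain, His6-tagged | quantity = 20 pM enzyme | reagent = 25 nM SUMO1 FRET substrate | compound dosing = 10 µM single point, 0.5% DMSO | timing = 50 min enzyme reaction, room temperature, light-protected | detection = FRET, CFP and YFP emission | control set = no-enzyme low, enzyme-DMSO high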
TPT1 inhibitor: blocks Candida albicans tRNA 2'-phosphotransferase. recombinant caTPT1, FP RNA substrate dephosphorylation. inhibition, % at 5 µM. hit rate 0.81% among 300,000. AID 1962;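 active = inhibition above the mean of all tested compounds plus 3 SD, set per screening campaign, cut at about 24% in these data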
HNF4A DNA FP: change in binding of human HNF4 alpha to DNA. P41235. HNF4a-FITC DNA binding, fluorescence polarization, 1 h. activity change, % at 10 µM. hit rate 0.3% among 360,000. AID 1224865; in the data active = activity change above about 30%, passing the limit was not always enough
Rpn11 block: inhibitors of human proteasome Rpn11; O00487; human 26S proteasome, Ub4-pepOG fluorescence polarization; 20S core pre-blocked with epoxomicin; inhibition, % at 20 µM; hit rate 0.59% among 360,000; AID 588493;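 active = inhibition at 20 µM, scaled to each plate's controls, above about 33%, limit read from the data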
ATG4B inhibitor: inhibitors of human ATG4B cysteine protease | ATG4B cleavage of LC3-PLA2, NBD-HPC fluorescence, 1 h | inhibition, % at 8.33 µM | hit rate 0.51% among 340,000 | AID 504462
Target sequence (Q9Y4P1 whole entry, looked up): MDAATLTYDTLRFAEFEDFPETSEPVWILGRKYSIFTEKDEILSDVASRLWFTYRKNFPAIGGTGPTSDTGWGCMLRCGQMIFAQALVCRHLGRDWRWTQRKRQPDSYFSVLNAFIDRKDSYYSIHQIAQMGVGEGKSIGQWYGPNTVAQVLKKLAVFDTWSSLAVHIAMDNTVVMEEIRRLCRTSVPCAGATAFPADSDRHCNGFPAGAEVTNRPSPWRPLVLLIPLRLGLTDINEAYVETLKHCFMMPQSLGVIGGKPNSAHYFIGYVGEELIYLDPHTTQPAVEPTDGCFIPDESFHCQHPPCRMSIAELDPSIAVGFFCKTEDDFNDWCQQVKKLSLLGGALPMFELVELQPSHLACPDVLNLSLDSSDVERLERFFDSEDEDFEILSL
Rpn11 confirm: confirmation of human proteasome Rpn11 inhibitors. hit rate 29% among 1,900. purified human 26S proteasome, Ub4-pepOG fluorescence polarization; proteasome pretreated with epoxomicin. inhibition, % at 20 µM. shares compounds with Rpn11 block. AID 602318
MMP-2 inh: counter-screen for RPN11 inhibitors: inhibition of human MMP-2; hit rate 4% among 1,900; recombinant MMP-2, FRET peptide cleavage fluorescence; inhibition, % at 20 µM; shares compounds with Rpn11 block;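 note: human MMP-2 activated beforehand with APMA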
Thrombin inh: blocks bovine thrombin, flagging nonselective RPN11 hits. inhibition, % at 20 µM. hit rate 13% among 1,900. shares compounds with Rpn11 block. bovine thrombin cleavage of Ub4-pepOG, fluorescence polarization;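 active = mean inhibition at least 40% at 20 µM, or signal 3 deviations below plate average, so some actives read negative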
A number is an active result; – = inactive; · = no result shown; + = active, no number. The list is not random: actives were taken first. Their share in the collection is about 2%. Cut-off read from the data, not from the text of the source, unless noted: active = inhibition above about 40%; inactive = the rest.

SMILES | CSN deneddyl inh | SENP1 inh | TPT1 inhibitor | HNF4A DNA FP | Rpn11 block | ATG4B inhibitor | Rpn11 confirm | MMP-2 inh | Thrombin inh
CCc1ccc(NC(=O)CS(=O)CC(=O)Nc2ccc(N3CCOCC3)cc2)cc1 (stereo not given) | – | – | – | – | 52 | – | – | – | –
O=C(CSc1nc2nc(-c3cccs3)cc(C(F)(F)F)c2c(=O)[nH]1)Nc1ccc(F)c(F)c1 | – | – | – | – | 40.1 | – | 56.8 | – | –
O=C(c1ccco1)N1CCN(C(=O)c2cc(-c3ccncc3)nc3ccc(Br)cc23)CC1 | – | – | – | – | 64.8 | – | – | – | –
N#C/C(=C\c1ccc(O)c(O)c1)C(=O)NCCc1ccccc1 | – | – | – | – | – | – | · | · | ·
CC(=O)C1=NN(c2ccccc2)C(c2cccs2)N1c1ccc(N(C)C)cc1 (stereo not given) | – | – | – | – | – | – | · | · | ·
COc1nc(-c2ccccc2)ccc1-c1noc(-c2cccs2)n1 | – | – | – | – | 46.0 | – | – | – | –
COc1ccc2c(c1)C1=NN(/C(C)=C/C(C)=O)C(c3ccc(F)cc3)C1CC2 (stereo not given) | – | – | – | – | – | – | · | · | ·
O=C(O)c1ccccc1-c1ccc(C=c2sc3nc4cc(Br)cnc4n3c2=O)o1 | – | – | · | – | + | · | + | 70 | 184
COc1ccc(C=C2SC(=S)N(CCCC(=O)Nc3ccc(C(=O)O)c(O)c3)C2=O)cc1OC | – | – | · | – | 45 | · | 97 | – | 79
COc1cc(/C=C2/C(=N)N3C(=NC2=O)SN=C3S(=O)(=O)C(C)C)ccc1OS(=O)(=O)c1ccccc1 | · | · | – | · | · | · | · | · | ·
CCC1CCCCN1CCCn1c(=S)[nH]c2ccccc2c1=O (stereo not given) | – | – | – | – | 72 | – | – | – | –
COC(=O)C1=C(C)NC(=O)/C1=C\c1cc(C)n(-c2c(C)cccc2C)c1C | – | – | – | – | 58 | – | – | – | –
CCOc1cccc2sc(NC(=O)c3ccc(Br)s3)nc12 | – | – | – | – | 54 | – | – | – | –
C=CCn1c(O)c(C=Nc2ccc(Cc3ccncc3)cc2)c(=O)[nH]c1=S | – | – | – | – | 48 | – | – | – | –
CN(C(=O)CSc1nnc(-c2cccs2)n1C1CC1)C1CCS(=O)(=O)C1 (stereo not given) | – | – | · | – | – | – | · | · | ·
CN(CC(=O)Nc1ccc(F)c(F)c1F)C(=O)CCc1nc2sc3c(c2c(=O)[nH]1)CCCC3 | – | – | – | – | 45 | – | 59 | – | –
CCOc1ccc(C(=O)CCC(=O)N2CCN(c3ncccn3)CC2)cc1 | – | – | – | – | 43 | – | 43 | – | –
O=C(Nc1cccc(F)c1)Nc1nnc([C@@H]2O[C@H](CO)[C@@H](O)[C@H]2O)s1 | – | – | · | – | – | · | · | · | ·
COC(=O)c1ccc2c(c1)NC(=O)C(N(CC(C)C)CC(C)C)S2 (stereo not given) | – | – | – | 46.8 | 47.6 | – | – | – | –
CC(C)(C)c1ccc(S(=O)(=O)NC(=O)C2(C)CCN2C(=O)Cc2cccs2)cc1 (stereo not given) | – | – | · | – | – | · | · | · | ·
COc1cc(/C=C/CNC[C@H]2O[C@@H](n3cnc4c(=O)[nH]c(N)nc43)[C@H](O)[C@@H]2O)ccc1O | – | – | · | – | – | · | · | · | ·
Cc1ccc(-n2nc3c(=O)n(C(C)C(=O)NC4CC4)nc(C)c3c2C)cc1 (stereo not given) | – | – | – | – | – | – | · | · | ·
CSCCC(NC(=O)c1ccccc1Br)C(=O)N1CCN(C/C=C/c2ccccc2)CC1 (stereo not given) | – | – | · | – | – | – | · | · | ·
O=C1CC(c2ccc(O)cc2)Oc2cc(O)cc(O)c21 (stereo not given) | – | – | – | – | – | – | · | · | ·
Cc1ccc(O)c(N=NC2=C(O)CC(C)(C)CC2=O)c1 | – | – | – | – | 47 | – | – | – | –
Cn1c(CO)cnc1SCc1ccc(Cl)cc1 | – | – | – | – | 107 | – | – | – | –
